Source: PubChem
TAAR1 ag: human TAAR1 agonists, primary screen, Fluo-8 calcium fluorescence, CHO RD-HGA16 cells; Trace amine-associated receptor 1 (Homo sapiens), Q96RJ0; vehicle wells 0%, saturating PEA agonist 100%; activation, % at 3 µM; hit rate 0.99% among 360,000; AID 624467, 2012;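 active = activation above the mean activation of all test compounds in the run plus 3 SD, cut at about 38% in these data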
Target sequence (Q96RJ0 whole entry, looked up): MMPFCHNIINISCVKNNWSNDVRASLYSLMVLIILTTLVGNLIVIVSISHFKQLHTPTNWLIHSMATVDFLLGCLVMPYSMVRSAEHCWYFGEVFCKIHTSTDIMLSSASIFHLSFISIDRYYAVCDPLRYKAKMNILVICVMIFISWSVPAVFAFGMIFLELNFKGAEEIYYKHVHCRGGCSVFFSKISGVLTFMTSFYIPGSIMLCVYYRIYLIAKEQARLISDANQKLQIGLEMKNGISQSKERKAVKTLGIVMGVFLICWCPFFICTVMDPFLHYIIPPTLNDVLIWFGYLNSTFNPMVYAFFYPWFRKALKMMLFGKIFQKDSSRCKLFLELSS
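Test system: RD-HGA16 (CHO) cells co-expressing Gα16 and hTAAR1 | Doses: Single dose, 3 µM | Schedule: 17-24 h seeding, 75 min 37 °C dye, 30 min RT | Evaluation: % activation from peak over basal fluorescence ratio, DMSO-to-PEA scaled | Technique: Kinetic Fluo-8 calcium fluorescence | Benchmarks: Low control DMSO, high control PEA (EC100)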
HCV core dimer: inhibitors of HCV core protein dimerization, primary screen, biochemical, TR-FRET, high-throughput; TR-FRET GST/Flag-core106 dimerization, 1536-well; inhibition, % at 5 µM; hit rate 0.33% among 300,000;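 active = inhibition above the mean of all tested compounds plus 3 SD, set per screening campaign, cut at about 45% in these data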
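Test system: GST/Flag-tagged HCV core106 proteins; Medium: KF-containing HEPES buffer, pH 7.45, DTT, CHAPS, BSA; Times: compound-protein-antibody incubation 4 h at 22.5 °C; Detection: TR-FRET 671 and 617 nm emission; Benchmarks: wells lacking GST-core106 and wells with excess unlabelled core106.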
rCAG binder: binders of r(CAG) RNA repeats, primary screen, biochemical, fluorescence. r(CAG) RNA repeat, TO-PRO-1 dye displacement fluorescence. inhibition, % at 3 µM. hit rate 1.3% among 370,000. AID 651821, 2012;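 active = inhibition above the plate cutoff, the mean of all test compounds on that plate plus 3 SD, cut at about 35% in these data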;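 also: 0% = DMSO alone and 100% = 100 µM mitoxantrone as full dye displacement; higher means more dye released from RNA so lower well fluorescence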
TAAR1 antag: human TAAR1 antagonists, primary screen, Fluo-8 calcium fluorescence, CHO RD-HGA16 cells; AID 624466, 2012; Trace amine-associated receptor 1 (Homo sapiens), Q96RJ0; inhibition, % at 3 µM; hit rate 1.5% among 360,000; antagonist;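 active = inhibition above a per-plate cutoff, the mean inhibition of test compounds on that plate plus 3 SD, cut at about 49% in these data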;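 also: 0% = DMSO plus EC80 beta-PEA response and 100% = DMSO alone without agonist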
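Material: RD-HGA16 CHO cells with stable hTAAR1 and Gα16; Dosing: single nominal final test compound concentration of 3 µM; Schedule: seeding 17-24 h prior, 75-min 37 °C, 30-min RT dye loading; Detection: kinetic Fluo-8 calcium fluorescence measurement; Measure: % inhibition from peak post-agonist over basal fluorescence ratio; Benchmarks: vehicle and agonist controls.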
NS3 helicase inh: inhibitors of HCV NS3 helicase, primary screen, biochemical, Cy5 molecular beacon fluorescence | NS3 helicase DNA unwinding | inhibition, % at 10.9 µM | hit rate 0.56% among 290,000 | AID 1800, 2009;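 active = inhibition above the mean of all tested compounds plus 3 SD, set per campaign, cut at about 35% in these data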;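 also: 0% = DMSO wells and 100% = thioflavine S control wells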
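Compound dosing – single dose, 10.9 µM nominal final, DMSO 0.8% final · System – NS3 helicase fragment of HCV · Buffer or medium – MOPS pH 6.5, MgCl2, DTT, Tween20, BSA · Signal – Cy5 beacon fluorescence read at start and 1 h · Also added – annealed dual-labelled DNA beacon duplex, ATP-started · Schedule – 1 h at 25 °C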
nonsel antag count: nonselective antagonists in TAAR1 counter-screen cells, counter-screen for hTAAR1 antagonist project, cell-based, fluorescence, calcium | shares compounds with TAAR1 antag | counterscreen cell line, antagonist mode | inhibition, % at 3 µM | hit rate 77% among 2,400; in the data active = inhibition above about 22%;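 also: CHO-Ga16 host cells stimulated with ATP at an EC80 level; 0% = agonist EC80 plus vehicle and 100% = vehicle without agonist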
TAAR1 ant conf: human TAAR1 antagonists, retest of hits, confirmation, cell-based, fluorescence; AID 651785, 2012; hit rate 40% among 2,400; TAAR1-expressing cells, fluorescence antagonist read-out; inhibition, % at 3 µM; shares compounds with TAAR1 antag; in the data active = inhibition above about 49%;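 also: CHO-Ga16 host cells challenged with agonist PEA near its EC80; 0% = agonist at EC80 plus vehicle and 100% = vehicle with no agonist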
Ga16 nonsel ag: calcium activation in Ga16-expressing cells, counter-screen for TAAR1 antagonist project, cell-based, fluorescence. agonist counterscreen. hit rate 18% among 2,400. activation, % at 3 µM. shares compounds with TAAR1 antag. AID 651953, 2012; in the data active = activation above about 12%;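 also: 0% = vehicle wells and 100% = saturating stimulus response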
TAAR1 ag counter: TAAR1 activation by candidate antagonists – cell-based, fluorescence, counter-screen for TAAR1 antagonist project | hit rate 2% among 2,400 | shares compounds with TAAR1 antag | hTAAR1 cell line, agonist mode | AID 651955, 2012 | activation, % at 3 µM; in the data active = activation above about 37%;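 also: CHO cells stably expressing TAAR1 with calcium dye readout; 0% = DMSO vehicle and 100% = full agonist response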
Active calls of the source: *; . = no result shown. Only some compounds are listed: those with a hit (about 3.7% of all), similar ones and a draw of the others.

SMILES | TAAR1 ag | HCV core dimer | rCAG binder | TAAR1 antag | NS3 helicase inh | nonsel antag count | TAAR1 ant conf | Ga16 nonsel ag | TAAR1 ag counter
CC1(c2nnc(-c3cccc(Cl)c3)o2)CC(c2c(Cl)cccc2Cl)=NO1 (configuration not stated) | 7 | 1 | -1 | 64* | . | 22* | 35 | 1 | 1
COc1ccc(-c2cc(C(=O)N(C)CC(=O)Nc3cccc(F)c3)c3ccccc3n2)cc1OC | 15 | . | 7 | 76* | . | 44* | 61* | 11 | 8
O=[N+]([O-])c1ccc(Cn2ccc3ccc(-c4ccc5ccn(Cc6ccccc6)c5c4)cc32)cc1 | . | . | 16 | . | . | . | . | . | .
CCOC(=O)c1cccc(NC(=O)CN(C)S(=O)(=O)c2cc3ccccc3s2)c1 | . | . | 6 | . | . | . | . | . | .
Oc1ccc(/C=N/N2CCN(Cc3ccccc3)CC2)cc1 | 6 | -4 | -5 | -11 | -8 | . | . | . | .
COC(=O)c1cc(NC(=O)COC(=O)C2COc3ccccc3O2)cc(C(=O)OC)c1 (configuration not stated) | 9 | . | 2 | 72* | . | 26* | 42 | 8 | 4
Cc1ncc(CO)c2c1Oc1nc(-c3ccccc3)nc(SCC(=O)N(C)c3ccccc3)c1C2 | 8 | 14 | 13 | 62* | 4 | 27* | 46 | 6 | 7
O=[N+]([O-])c1ccc(O)c(C=Nc2ccc3c(c2)OCO3)c1 | 3 | 3 | 8 | -37 | 1 | . | . | . | .
C/C=C/c1ccc(OCC(=O)OCC)c(OC)c1 | 0 | 5 | 0 | -8 | 5 | . | . | . | .
O=C(Nc1ccc(Cl)c(S(=O)(=O)N2CCOCC2)c1)c1cc(-c2ccccn2)nc2ccccc12 | 25 | 7 | 4 | 63* | -18 | 43* | 57* | 14* | 13
CC(C)N(C(N)=NC(=O)OCc1ccccc1)C(C)C | . | . | -2 | . | . | . | . | . | .
O=C(Nc1ccc(F)cc1)OCc1cn(Cc2cc(F)cc(F)c2)nn1 | . | . | 1 | . | . | . | . | . | .
CN(c1cccnc1)c1ccc(NC(=O)CCc2c[nH]c3ccccc23)cc1Br | 3 | . | 14 | 10 | . | . | . | . | .
O=C(CNCCc1ccc(Cl)cc1)Nc1ccc(C(=O)N2CCCCC2)cc1 | 26 | -14 | -3 | 18 | -52 | . | . | . | .
CCn1c(Cc2cccs2)nnc1SCC(=O)c1ccc(Cl)cc1 | . | . | 3 | . | . | . | . | . | .
CC(COc1ccc([N+](=O)[O-])cc1Cl)CN1CCC(C(O)(c2ccccc2)c2ccccc2)CC1 (configuration not stated) | . | . | 4 | . | . | . | . | . | .
O=C(CCSCc1cccc(F)c1)NCCc1ccccc1 | 19 | 6 | -4 | 56* | -7 | 4 | 69* | 7 | 26
COc1ccccc1-c1csc(NC(=O)c2cc(-c3cccs3)nc3ccccc23)n1 | 2 | 25 | 16 | 10 | 7 | . | . | . | .
CC(C)(C)OC(=O)N1CCN(C(=O)c2[nH]cnc2C(=O)N[C@@H](Cc2ccccc2)C(=O)OCc2ccccc2)CC1 | 24 | -3 | -3 | 69* | -8 | 23* | 45 | 7 | 7
O=C(Nc1ccc2c(c1)OCO2)OC1CCC12CCC(c1ccccc1)CC2 (configuration not stated) | . | . | 5 | . | . | . | . | . | .
O=[N+]([O-])c1cccc(-c2ccc(/C=N/Nc3nc(N4CCCCC4)nc(N4CCCCC4)n3)o2)c1 | 6 | 20 | 0 | 52* | 2 | 19 | 35 | 4 | 6
O=C1NC2(CCCCCC2)C(=O)N1Cc1cccc([N+](=O)[O-])c1 | -2 | -9 | -6 | 101* | -6 | 0 | 5 | 1 | 5
Cc1ccc(NC(=O)C2CCCN2S(=O)(=O)c2cccnc2)c(C)c1 (configuration not stated) | . | . | 0 | . | . | . | . | . | .
COc1ccccc1S(=O)(=O)Cc1ccc(C(=O)N2CCN(c3cccc(Cl)c3)CC2)o1 | 25 | 7 | -4 | 65* | -10 | 40* | 61* | 13* | 12
COC(=O)[C@H](C(C)C)N(CCCc1cn(CC2CCCCC2)nn1)S(=O)(=O)c1ccc(F)cc1Br | . | . | 1 | . | . | . | . | . | .
SMILES | TAAR1 ag | HCV core dimer | rCAG binder | TAAR1 antag | NS3 helicase inh | nonsel antag count | TAAR1 ant conf | Ga16 nonsel ag | TAAR1 ag counter
c1ccc(CSc2nc3ncncc3[nH]2)cc1 | -1 | 1 | -1 | -20 | 0 | . | . | . | .
O=C(CCCCCN1C(=O)C2C3C=CC(C3)C2C1=O)N1CCN(c2ncccn2)CC1 (configuration not stated) | . | . | 0 | . | . | . | . | . | .
COc1ccc(N2CCN(C(=O)c3ccc(CS(=O)(=O)c4ccccc4C)o3)CC2)cc1 | 18 | 9 | 0 | 52* | -13 | 27* | 46 | 11 | 27
O=C(CN1c2ccccc2Sc2ccccc21)NNC(=O)Nc1cccc(Cl)c1 | 1 | -2 | 23 | 58* | -16 | 13 | 37 | 0 | 2
COC(=O)[C@H](C(C)C)N1CCc2nnn(CC3CCCCC3)c2-c2cc(F)ccc2S1(=O)=O | . | . | 0 | . | . | . | . | . | .
COc1cccc(NC(=O)CN(C)C(=O)c2cc(-c3ccccc3)nc3ccccc23)c1 | 12 | 4 | 7 | 70* | . | 34* | 51* | 9 | 7
CC(C)(C)OC(=O)NCCCCCNC(=O)c1nc[nH]c1C(=O)N1CCc2ccccc2C1 | 22 | . | -8 | 76* | . | 34* | 52* | 11 | 14
CCOC(=O)C1CCN(C(=O)CNC(=O)c2nn(-c3ccc(OC)c(Cl)c3)c(=O)c3ccccc23)CC1 | 13 | 5 | 0 | 61* | -2 | 28* | 42 | 7 | 6
